Screens (PubChem BioAssay)
Compounds with a hit are over-represented: about 2.9% of the library has one in this group of screens.
Runt-CBFb FRET = blocks binding of human RUNX1 Runt domain to CBFb. Q01196+Q13951. Cerulean-Runt/Venus-CBFb FRET ratio 530/480, 1 h. inhibition, % at 20 µM. 220,000 tested, 0.46% active;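 active = inhibition over about 50% at 20 µM in the single-dose screen, limit read from the data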;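 note: 0% = DMSO wells and 100% = excess unlabeled CBFb competitor control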
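Assay system: Cerulean-Runt domain fusion protein, energy donor; Signal: fluorescence energy transfer, 422 nm excitation, 530/480 nm emission; Timing: 1 h compound exposure, room temperature; Control set: unlabeled CBFb; Medium: Tris buffer pH 7.5 with salts and BSA; Compound: single test concentration of 20 µM, 1% DMSO final; Probe or stimulus: Venus-CBFb 100 nM.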
PfM18AAP inh-1 = PfM18AAP enzyme inhibition. AID 1822. 290,000 tested, 1.2% active. recombinant PfM18AAP, H-Glu-NHMec fluorogenic cleavage. inhibition, % at 7.35 µM;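 active = inhibition above the campaign mean inhibition over all tested compounds plus 3 SD, cut at about 28% in these data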;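 note: 0% = plate median of test compound wells and 100% = 2 mM ZnCl2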
RanGTP-Imp inh = disruptors of Ran-importin-beta complex formation – biochemical, FRET, CFP-Ran, YFP-importin-beta, homogeneous, primary screen. cell-free CFP-Ran/YFP-importin-beta FRET ratio. AID 2216. inhibition, % (test concentration not listed). 300,000 tested, 1.1% active;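 active = more than half of the replicate wells show a fall in the fluorescence ratio signal beyond about 16%, limit read from the data, passing the limit was not always enough; inconclusive = exactly half of the replicate wells pass the set limit; inactive = fewer than half of replicates pass the limit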;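 note: 0% = DMSO wells and 100% = Ran loaded with GDP instead of GTP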
Runt-SMMHC FRET = inhibitors of human RUNX1 Runt domain binding to CBFb-SMMHC; AID 1434; Cerulean-Runt/Venus-CBFb-SMMHC FRET ratio 530/480, 1 h; inhibition, % at 20 µM; Q01196+Q13951; 220,000 tested, 0.74% active;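 active = mean inhibition across duplicate retests at 20 µM reaching about 50%, limit read from the data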;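 note: 0% = DMSO wells and 100% = wells with excess untagged CBFb-SMMHC; inhibitors lower the FRET ratio by blocking Runt binding to CBFb-SMMHC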
Hck-Nef inh = inhibitors of human Hck kinase activated by Nef. P08631. Recombinant Hck-YEEI plus Nef, Z-Lyte FRET kinase assay. inhibition, % at 20 µM. 220,000 tested, 0.68% active. AID 463187;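 active = Hck-Nef kinase inhibition above about 50%, limit read from the data; inactive = inhibition below that limit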;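 note: 0% = DMSO with Hck plus Nef and 100% = Hck alone without Nef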
Target sequence (P08631 whole entry, looked up): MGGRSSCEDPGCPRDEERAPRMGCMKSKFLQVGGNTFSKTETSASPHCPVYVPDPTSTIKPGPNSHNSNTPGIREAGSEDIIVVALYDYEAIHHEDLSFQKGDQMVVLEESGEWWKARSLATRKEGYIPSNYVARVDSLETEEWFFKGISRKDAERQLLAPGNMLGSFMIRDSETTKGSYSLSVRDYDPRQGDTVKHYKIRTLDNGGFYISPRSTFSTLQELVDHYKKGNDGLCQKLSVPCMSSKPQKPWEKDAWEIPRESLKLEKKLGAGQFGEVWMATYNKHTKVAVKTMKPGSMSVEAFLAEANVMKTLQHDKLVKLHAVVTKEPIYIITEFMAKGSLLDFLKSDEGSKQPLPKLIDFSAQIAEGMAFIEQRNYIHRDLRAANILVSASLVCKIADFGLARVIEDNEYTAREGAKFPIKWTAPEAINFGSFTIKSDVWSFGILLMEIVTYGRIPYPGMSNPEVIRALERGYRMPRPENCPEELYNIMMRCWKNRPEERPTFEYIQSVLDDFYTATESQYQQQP
RBBP9 inh = blocks human serine hydrolase RBBP9; recombinant RBBP9, FP-Rh probe fluorescence polarization; inhibition, % at 7.94 µM; 220,000 tested, 0.2% active; AID 1515;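 active = inhibition above the campaign mean of all tested compounds plus 3 SD, cut at about 14% in these data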;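 note: plate controls were DMSO wells with RBBP9 for no effect and wells lacking RBBP9 protein for full effect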
Target sequence (O75884 whole entry, looked up): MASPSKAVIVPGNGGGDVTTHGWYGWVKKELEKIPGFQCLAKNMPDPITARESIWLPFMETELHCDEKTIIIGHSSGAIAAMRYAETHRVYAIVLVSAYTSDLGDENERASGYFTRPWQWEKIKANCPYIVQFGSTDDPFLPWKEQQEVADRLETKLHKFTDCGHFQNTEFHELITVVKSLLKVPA
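Test system: recombinant human RBBP9; Timing: 30 min then 45 min, 25 °C; Detection: fluorescence polarization; Control set: RBBP9 with DMSO as uninhibited control, no-protein wells as full inhibition; Compound dosing: one concentration, 7.94 µM nominal, 0.794% DMSO; Probe or stimulus: FP-Rh activity-based probe, 375 nM before mixing.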
PfM18AAP inh-2 = confirmation of Plasmodium falciparum M18 aspartyl aminopeptidase inhibitors. shares compounds with PfM18AAP inh-1. recombinant PfM18AAP, H-Glu-NHMec fluorogenic cleavage. inhibition, % at 7.35 µM. 2,400 tested, 28% active;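 active = mean inhibition over replicate wells above the hit cutoff set for the earlier primary screen, cut at about 29% in these data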;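 note: 0% = median of test compound wells and 100% = 2 mM ZnCl2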
CTSL1 counter = Cathepsin L (human) inhibition, confirmation; shares compounds with PfM18AAP inh-1; purified cathepsin L1, Z-Leu-Arg-MCA fluorescence; inhibition, % at 5.96 µM; 2,400 tested, under 10 active; AID 2178;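 active = average inhibition across replicates above the hit cutoff set in the earlier primary screen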;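 note: 0% = median of test compound wells and 100% = Z-Phe-Ala-diazomethylketone 1 µM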
Active calls of the source: *; ? = inconclusive; / = no result shown.

SMILES	Runt-CBFb FRET	PfM18AAP inh-1	RanGTP-Imp inh	Runt-SMMHC FRET	Hck-Nef inh	RBBP9 inh	PfM18AAP inh-2	CTSL1 counter
C=CC1CN(C(=O)OCC(Cl)(Cl)Cl)C2CC3c4ccc(OC)cc4NC3C3CC1C2CO3 (stereo unspecified)	/	/	-1	/	/	/	/	/
COc1cccc(/C=N/Nc2ccnc(=O)[nH]2)c1O	/	43*	-1	/	/	/	-12	2
O=C(CCNc1n[nH]c(=O)[nH]c1=O)N/N=C/c1ccc(C(F)(F)F)cc1	-1	6	5	-2	3	-4	/	/
CCN(CC)S(=O)(=O)c1ccc(C(=O)Nn2cnnc2)cc1	/	81*	-2	/	/	/	75*	7
Cc1cc(C)c2c(=O)n(CC(=O)Nc3ccc(Cl)cc3)sc2n1	0	57*	-6	47	-43	7	47*	7
COc1cccc(NC(=O)NC2(C(F)(F)F)Oc3ccccc3O2)c1	4	67*	3	-1	1	1	34*	-1
CCOc1ccc(NC(=O)Cn2sc3nc(C)cc(C)c3c2=O)cc1	-14	56*	-2	53	-136	3	36*	-8
CCc1ccc(NC(=O)Nn2cnnc2)cc1	/	55*	5	/	/	/	30*	-4
COc1cccc(-n2cc(-c3ccc(F)cc3)[nH]c2=S)c1	/	41*	-1	/	/	/	26	0
CC12CC3CC(C)(C1)CC(C(=O)NCc1cccnc1)(C3)C2	/	0	-2	/	/	/	/	/
Cc1ccc(SC/C(O)=C(\C#N)c2nc3ccccc3s2)cc1	2	8	-6	-2	6	-7	/	/
O=C(Cc1ccc([N+](=O)[O-])cc1)c1c(O)cc(O)cc1O	1	44*	-4	1	26	-8	21	-9
CCOC(=O)C1(C)C=C(Nc2ccc(OC)cc2)C(=O)N1c1ccc(OC)cc1 (stereo unspecified)	0	0	-1	-3	5	-4	/	/
CCOc1ccc(N(CC(=O)NCCc2ccccc2)C(=O)CCC(=O)Nc2cc(C)ccn2)cc1	/	-1	2	/	/	/	/	/
COC(=O)c1sc(N2C(=O)C(=O)/C(=C(/O)c3ccccc3)C2c2ccco2)nc1C (stereo unspecified)	5	22	0	7	-2	-4	/	/
O=C(C1CC(=O)N(c2ccccc2)C1)N1CCN(c2ccc(F)cc2)CC1 (stereo unspecified)	/	8	1	/	/	/	/	/
CCOC(=O)c1sc(=S)n(C)c1NC(=O)c1ccccc1C	46	35*	-3	14	-1	2	6	2
COc1ccc(/C=C2/SC(=O)N(CCC(=O)Nc3ccc(C)cc3)C2=O)cc1OC	-3	0	-4	-3	3	-2	/	/
COc1ccc(/C=C2\SC(=S)N(N3C(=O)CCC3=O)C2=O)cc1O	43	32*	-3	22	23	0	-41	4
O=C1OC(Nc2ccc3c(c2)OCO3)c2ccccc21 (stereo unspecified)	24	45*	?	17	1	-2	22	4
Cc1nc(N)sc1-c1csc(N(C)c2ccc(O)cc2)n1	26	33*	-7	17	7	-5	-25	0
CC(C)n1c(=S)[nH]c2c1c(=O)[nH]c(=O)n2C	31	36*	3	24	-3	4	29*	-1
CC(=O)Nc1ccc(S(=O)(=O)N(C)CC(=O)Nc2cccc(S(=O)(=O)N3CCCC3)c2)cc1	/	/	1	/	/	/	/	/
Cc1ccc(-c2ocnc2C(=O)Nc2nc(C)cs2)cc1	/	4	3	/	/	/	/	/
COc1ccc(C2Nc3cccc4cccc(c34)N2)cc1Br	/	35*	-10	/	/	/	-13	-2
SMILES	Runt-CBFb FRET	PfM18AAP inh-1	RanGTP-Imp inh	Runt-SMMHC FRET	Hck-Nef inh	RBBP9 inh	PfM18AAP inh-2	CTSL1 counter
O=C(O)c1ccc(N/N=C/c2c(F)cccc2Cl)cc1	/	39*	-3	/	/	/	-9	5
CC(/C=N/n1c(-c2cc(C)[nH]n2)n[nH]c1=S)=C\c1ccco1	26	36*	13	10	-146	3	-26	-2
O=C(O)c1c[nH]c(=S)n1-c1ccc(F)cc1	27	51*	3	28	1	1	39*	-2
CC(=O)c1cccc(Nc2cc(C)nc3ccccc23)c1	2	2	1	0	29	-1	/	/
O=C(CNC(=O)c1ccc(Cl)cc1)NC(CO)c1ccccc1 (stereo unspecified)	/	-1	-3	/	/	/	/	/
CC(C)(C)N1CC23C=CC(C[C@@H]2C1=O)O3 (stereo partly specified)	/	/	-2	/	/	/	/	/
Cc1[nH]c(C)c(S(=O)(=O)Nc2ccc(OC(F)(F)F)cc2)c1C(=O)N1CCCCC1	/	-10	9	/	/	/	/	/
COc1ccc(NC(=S)NC(=O)/C=C/c2ccco2)c(OC)c1	/	1	-3	/	/	/	/	/
Nc1c(C(=O)NCCc2ccccc2)sc2nc(N3CCOCC3)c3c(c12)CCCC3	34	37*	-1	30	11	-9	-17	-3
COc1ccccc1N1CCN(Cc2cccs2)CC1	2	4	8	0	0	-3	/	/
CCc1nnc(N/N=C/c2ccc(-c3ccc([N+](=O)[O-])cc3)o2)n1N	37	43*	-2	10	-9	4	-36	-3
COc1cccc(C(=O)N2CCC(CCC(=O)Nc3cccc(C)c3)CC2)c1	/	3	3	/	/	/	/	/
C=CCSC1=N/C(=C\c2cc(OCC)c(OC(C)=O)c([N+](=O)[O-])c2)C(=O)S1	12	38*	-1	-2	84*	2	-44	2
COc1cc2c(cc1OC)CN(C(=O)C1CCCN1S(=O)(=O)c1ccc(C)cc1)CC2 (stereo unspecified)	/	3	-2	/	/	/	/	/
CCC(=O)NNc1nc2c(Cl)cccc2s1	3	33*	3	0	7	2	19	-3
CCCCCOC(=O)Nc1ccc(S(=O)(=O)Nn2cnnc2)cc1	2	46*	4	0	-5	-6	48*	0
O=C(O)C1Sc2[nH]c(=O)sc2C2c3ccc(O)cc3OC(=O)C12 (stereo unspecified)	20	38*	/	87*	30	0	5	-7
NC(=O)NNc1cccc(Cl)n1	2	47*	2	4	-11	-5	8	1
CCOc1ccc(C(=O)n2cnnc2N)cc1	1	48*	-1	-5	-16	1	56*	1
O=C(CSc1ncn[nH]1)N1N=C2/C(=C/c3ccco3)CCCC2C1c1ccco1 (stereo unspecified)	31	36*	-3	8	-3	-10	1	1
CCCCc1nc2ccc(S(=O)(=O)O)cc2[nH]1	0	2	-3	-1	-2	-4	/	/
c1ccc2sc(NN=C3CCCCCC3)nc2c1	16	33*	2	1	6	-2	-35	0
